Assay results published in ChEMBL document CHEMBL1149910, “2-(6-aryl-3(Z)-hexen-1,5-diynyl)anilines as a new class of potent antitubulin agents” (J Med Chem, 2008).

Tests used:
Format in all cases: functional
K562 [1] = assay: Cytotoxicity against human K562 cells
Summary of the method: (§1)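 Tested in the NCI in vitro antitumor screening protocol across a tumor cell line panel. GI₅₀ is the concentration producing a 50% reduction in cell growth.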

HCT-15 = assay: Cytotoxicity against human HCT15 cells; summary of the method: as §1
SNB-75 = assay: Cytotoxicity against human SNB75 cells; conditions: read-out: pGI50 (converted); summary of the method: as §1
UACC-62 = assay: Cytotoxicity against human UACC62 cells; conditions: read-out: pGI50 (converted)
Summary of the method: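 NCI in vitro antitumor screening protocol; GI50 taken as the concentration giving 50% reduction in cell growth.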

OVCAR-3 = assay: Cytotoxicity against human OVCAR-3 cells; summary of the method: as §1
MDA-MB-231 [2] = assay: Cytotoxicity against human MDA-MB-231 cells; summary of the method: as §1
MDA-MB-435 = assay: Cytotoxicity against human MDA-MB-435 cells; summary of the method: as §1
MDA-MB-231 [3] = assay: Cell cycle arrest in human MDA-MB-231 cells assessed as accumulation of 2N cells at 2 uM after 24 hrs by flow cytometry
MDA-MB-231 [4] = assay: Cell cycle arrest in human MDA-MB-231 cells assessed as accumulation at sub-G1 phase at 2 uM after 24 hrs by flow cytometry
MDA-MB-231 [5] = assay: Cell cycle arrest in human MDA-MB-231 cells assessed as accumulation of 4N cells at 2 uM after 24 hrs by flow cytometry
MDA-MB-231 [6] = assay: Cell cycle arrest in human MDA-MB-231 cells assessed as accumulation of >4N cells at 2 uM after 24 hrs by flow cytometry
MDA-MB-231 [7] = assay: Cell cycle arrest in human MDA-MB-231 cells assessed as accumulation of 2N cells at 2 uM after 72 hrs by flow cytometry
MDA-MB-231 [8] = assay: Cell cycle arrest in human MDA-MB-231 cells assessed as accumulation at sub-G1 phase at 2 uM after 72 hrs by flow cytometry
MDA-MB-231 [9] = assay: Cell cycle arrest in human MDA-MB-231 cells assessed as accumulation of 4N cells at 2 uM after 72 hrs by flow cytometry
MDA-MB-231 [10] = assay: Cell cycle arrest in human MDA-MB-231 cells assessed as accumulation of >4N cells at 2 uM after 72 hrs by flow cytometry
K562 [11] = assay: Cell cycle arrest in human K562 cells assessed as accumulation at G0/G1 phase at 50 uM after 24 hrs by flow cytometry
Summary of the method: (§2)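 K-562 human leukemia cells were grown in RPMI 1640 with 10% fetal calf serum, glutamine and penicillin/streptomycin at 37 °C in 5% CO₂. Cells were exposed to compound at 50 µM for 24 h, then pelleted and PBS-washed. They were fixed in ice-cold ethanol for 30 min, treated with 1 mg/mL RNase A at 37 °C for 30 min, and stained with propidium iodide and Triton X-100 for 30 min at room temperature in the dark. Per-phase and sub-G1 percentages came from flow cytometry gating.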

K562 [12] = assay: Cell cycle arrest in human K562 cells assessed as accumulation at S phase at 50 uM after 24 hrs by flow cytometry; summary of the method: as §2
K562 [13] = assay: Cell cycle arrest in human K562 cells assessed as accumulation at G2/M phase at 50 uM after 24 hrs by flow cytometry; summary of the method: as §2
K562 [14] = assay: Cell cycle arrest in human K562 cells assessed as accumulation at sub-G1 phase at 50 uM after 24 hrs by flow cytometry; summary of the method: as §2

COc1cc2c(c(OC)c1OC)-c1ccc(OC)c(=O)cc1[C@@H](NC(C)=O)CC2 [COLCHICINE]
GI50 (K562 [1]): 12.6 nM
GI50 (HCT-15): 0.126 µM
GI50 (SNB-75): 25.1 nM
GI50 (UACC-62): 0.0251 µM
GI50 (OVCAR-3): 0.0158 µM
GI50 (MDA-MB-231 [2]): 316 nM
GI50 (MDA-MB-435): 10 nM
Activity (MDA-MB-231 [3]): 10.2%
Activity (MDA-MB-231 [4]): 23.3%
Activity (MDA-MB-231 [5]): 55.2%
Activity (MDA-MB-231 [6]): 11.3%
Activity (MDA-MB-231 [7]): 6.9%
Activity (MDA-MB-231 [8]): 60%
Activity (MDA-MB-231 [9]): 21.6%
Activity (MDA-MB-231 [10]): 11.5%

CCOC(=O)c1ccccc1C#C/C=C\C#Cc1ccccc1N
Activity (K562 [11]): 5.9%
Activity (K562 [12]): 12.7%
Activity (K562 [13]): 81.4%
Activity (K562 [14]): 28.68%

Nc1ccccc1C#C/C=C\C#CC#C/C=C\C#Cc1ccccc1N
GI50 (K562 [1]): 794 nM
GI50 (HCT-15): 3.98 µM
GI50 (SNB-75): 3160 nM
GI50 (UACC-62): 2 µM
GI50 (OVCAR-3): 2.51 µM
GI50 (MDA-MB-231 [2]): 1580 nM
GI50 (MDA-MB-435): 3160 nM
Activity (K562 [11]): 22.8%
Activity (K562 [12]): 25%
Activity (K562 [13]): 52.2%
Activity (K562 [14]): 9.19%

Nc1ccccc1C#C/C=C\C#Cc1ccccc1OC(F)(F)F
GI50 (K562 [1]): 2510 nM
GI50 (HCT-15): 3.98 µM
GI50 (SNB-75): 2510 nM
GI50 (UACC-62): 6.31 µM
GI50 (OVCAR-3): 3.98 µM
GI50 (MDA-MB-231 [2]): 5010 nM
GI50 (MDA-MB-435): 1260 nM
Activity (K562 [11]): 4.5%
Activity (K562 [12]): 24.1%
Activity (K562 [13]): 71.4%
Activity (K562 [14]): 30.55%

Nc1ccccc1C#C/C=C\C#Cc1ccccc1F
GI50 (K562 [1]): 3160 nM
GI50 (HCT-15): 5.01 µM
GI50 (UACC-62): 7.94 µM
GI50 (OVCAR-3): 3.16 µM
GI50 (MDA-MB-231 [2]): 10000 nM
GI50 (MDA-MB-435): 2000 nM
Activity (K562 [11]): 22.1%
Activity (K562 [12]): 40.9%
Activity (K562 [13]): 37%
Activity (K562 [14]): 11.5%

Nc1ccccc1C#C/C=C\C#Cc1c(F)c(F)c(F)c(F)c1F
GI50 (K562 [1]): 15800 nM
GI50 (HCT-15): 15.8 µM
GI50 (SNB-75): 39800 nM
GI50 (UACC-62): 12.6 µM
GI50 (OVCAR-3): 15.8 µM
GI50 (MDA-MB-231 [2]): 2510 nM
GI50 (MDA-MB-435): 15800 nM
Activity (K562 [11]): 43.6%
Activity (K562 [12]): 38.5%
Activity (K562 [13]): 17.9%
Activity (K562 [14]): 27.34%

Nc1ccccc1C#C/C=C\C#Cc1ccccc1[N+](=O)[O-]
GI50 (K562 [1]): 501 nM
GI50 (HCT-15): 0.794 µM
GI50 (SNB-75): 12600 nM
GI50 (UACC-62): 2 µM
GI50 (OVCAR-3): 3.98 µM
GI50 (MDA-MB-231 [2]): 398 nM
GI50 (MDA-MB-435): 398 nM
Activity (K562 [11]): 42.7%
Activity (K562 [12]): 41%
Activity (K562 [13]): 16.3%
Activity (K562 [14]): 11.13%

Nc1ccccc1C#C/C=C\C#Cc1ccc(F)cc1F
GI50 (K562 [1]): 5010 nM
GI50 (HCT-15): 12.6 µM
GI50 (UACC-62): 15.8 µM
GI50 (OVCAR-3): 6.31 µM
GI50 (MDA-MB-231 [2]): 15800 nM
GI50 (MDA-MB-435): 2510 nM
Activity (K562 [11]): 32.5%
Activity (K562 [12]): 33.1%
Activity (K562 [13]): 34.4%
Activity (K562 [14]): 10.04%

COc1ccc(/C=C\c2cc(OC)c(OC)c(OC)c2)cc1O [COMBRETASTATIN A4]
GI50 (K562 [1]): 31.6 nM
GI50 (HCT-15): 0.0316 µM
GI50 (SNB-75): 794 nM
GI50 (UACC-62): 0.01 µM
GI50 (OVCAR-3): 0.0398 µM
GI50 (MDA-MB-231 [2]): 10 nM
GI50 (MDA-MB-435): 31.6 nM

Nc1ccccc1C#C/C=C\C#Cc1ccc([N+](=O)[O-])cc1
Activity (K562 [11]): 35%
Activity (K562 [12]): 46.2%
Activity (K562 [13]): 18.8%
Activity (K562 [14]): 15.78%
